Published values pooled from the literature.
Compare with care: the assays were run in different laboratories.

Structure (SMILES)	cell line	test	setting	IC50
CN(C)c1ccc(-c2nc3ccccc3[nH]2)cc1	MCF7	cell growth or viability, MTT	48 h	> 100 µM
O=C(/C=C/c1ccc2ncn(CC3CCCCC3)c(=O)c2c1)NO	SW-620	cell growth or viability, SRB	48 h	1.16 µM
COc1ccc(C(=O)O[C@@H]2CN3Cc4c(cc5c(c4OC)OCO5)[C@@]24C=C[C@H](OC)C[C@@H]34)cc1	SAOS-2	cell growth or viability, WST-1		> 10 µM
CC(C)[C@H](N)C(=O)N1CCC[C@H]1B(O)O	NOMO-1	cell growth or viability, ATP luminescence	48 h	0.165 µM
CC[C@@]1(O)C(=O)OCc2c1cc1n(c2=O)Cc2cc3ccccc3nc2-1	P388	cell growth or viability, MTT	96 h	0.014 µM
N#Cc1cc([N+](=O)[O-])c2sc(C(N)=O)[n+]([O-])c2c1	THP-1	TNF-α release, inhibitor	17 h, LPS-stimulated	2.96 µM
CC(=O)O[C@H]1C(=O)[C@@]2(C)[C@H]([C@H](OC(=O)c3ccccc3)[C@]3(O)C[C@H](OC(=O)[C@H](O)[C@@H](NC(=O)c4ccccc4)c4ccccc4)C(C)=C1C3(C)C)[C@]1(OC(C)=O)CO[C@@H]1C[C@@H]2O	Panc02	cell growth or viability, CCK-8	72 h	0.0833 µM
Cc1ccc(S(=O)(=O)N[C@@H](Cc2ccccc2)C(=O)CCl)cc1	THP-1	TNF-α release, inhibitor	17 h, LPS-stimulated	1.08 µM
O=c1c(O)c(-c2ccc(O)cc2)oc2cc(O)cc(O)c12	HEp-2	cell growth or viability, WST-1	48 h	30.3 µM
O=C(/C=C/c1ccc2c(=O)n(Cc3cccc(F)c3)cnc2c1)NO	SW-620	cell growth or viability, SRB	48 h	1.67 µM
CC(C)NCC(O)c1ccc(O)c(O)c1 (racemic)	THP-1	TNF-α release, inhibitor	17 h, LPS-stimulated	0.016 µM
COc1cccc2c1C(=O)c1c(O)c3c(c(O)c1C2=O)C[C@@](O)(C(=O)CO)C[C@@H]3O[C@H]1C[C@H](N)[C@H](O)[C@H](C)O1	SUM159	cell growth or viability, MTT	48 h	4 µM
O=C(/C=C/c1ccc(O)c(O)c1)O[C@@H]1C[C@](O)(C(=O)O)C[C@@H](O)[C@H]1O	HEp-2	cell growth or viability, WST-1	48 h	5.1 µM
N#Cc1ccc(COC[C@H]2O[C@@H](n3c(NCc4ccc(Cl)c(Cl)c4)nc4c(N)ncnc43)[C@H](O)[C@@H]2O)cc1	FaDu	cell growth or viability	72 h	> 20 µM
Cc1ccc2nc(-c3ccco3)n(Cc3ccccc3)c2c1	MCF7	cell growth or viability, MTT		41.5 µM
O=Cc1ccc(CO)o1	HEp-2	cell growth or viability, WST-1	48 h	78.9 µM
CC(C)C[C@H](NC(=O)[C@H](Cc1ccccc1)NC(=O)c1cnccn1)B(O)O	SK-MEL3	cell growth or viability, ATP luminescence		0.0099 µM
Cc1ccc2nc(-c3ccc(Cl)c(Cl)c3)[nH]c2c1	MCF7	cell growth or viability, MTT	48 h	50.8 µM
Nc1nc(Nc2ccccc2)nc2c1ncn2[C@@H]1O[C@H](CO)[C@@H](O)[C@H]1O	FaDu	cell growth or viability	72 h	> 20 µM
COc1cc(Nc2nccc(-c3cnn4nc(OC)ccc34)n2)cc(C(F)(F)F)c1	J82	cell growth or viability, ATP luminescence		0.85 µM
COc1c(C)c(OC)c2c(c1C)OC(c1ccccc1)CC2=O (centres unmarked)	FaDu	cell growth or viability, SRB	72 h	> 50 µM
CCCC1(C)C(C#N)(C#N)C1(C#N)C#N	THP-1	TNF-α release, inhibitor	17 h, LPS-stimulated	1.15 µM

Structure (SMILES)	cell line	test	setting	IC50
NCCc1ccc(O)c(O)c1	FaDu	cell growth or viability	72 h	> 20 µM
CC[C@@H](C)[C@H](N)C(=O)N1Cc2ccccc2C1	NOMO-1	cell growth or viability, ATP luminescence	48 h	4.18 µM
CCCCCCCCCCCC(=O)Oc1c(C)c(O)c(C(=O)/C=C/c2ccccc2)c(OC)c1C	FaDu	cell growth or viability, SRB	72 h	> 50 µM
CC(C)/N=C1\c2cc(C(N)=O)nc3c(N)c(Cl)c(N)c(c23)N1C	Calu-3	cell growth or viability		0.77 µM
CC(CCc1ccc(O)cc1)NCCc1ccc(O)c(O)c1 (centres unmarked)	THP-1	TNF-α release, inhibitor, ELISA	17 h, LPS-stimulated	0.09 µM
C=CCn1c(-c2ccc(Cl)cc2)nc2ccccc21	MCF7	cell growth or viability, MTT		79 µM
COc1c2c(cc3c1OCO3)[C@]13C=C[C@H](OC)C[C@H]1N(C2)C[C@H]3OC(=O)c1cccc(C)c1	SAOS-2	cell growth or viability, WST-1		> 10 µM
Clc1ccc(-c2nc3ccccc3[nH]2)cc1Cl	MCF7	cell growth or viability, MTT	48 h	11.1 µM
COc1cc2nc(N3CCN(C(=O)c4ccco4)[C@H]4CCCC[C@H]43)nc(N)c2cc1OC (racemic)	FaDu	cell growth or viability	72 h	14.1 µM
O=c1[nH]cc(F)c(=O)[nH]1	HEp-2	cell growth or viability, WST-1	48 h	9.3 µM
COc1ccc(C(=O)O[C@@H]2CN3Cc4c(cc5c(c4OC)OCO5)[C@@]24C=C[C@H](OC)C[C@@H]34)cc1OC	SAOS-2	cell growth or viability, WST-1		2.1 µM
COc1ccc(-c2nc3ccccc3[nH]2)cc1O	MCF7	cell growth or viability, MTT	48 h	29.7 µM
CCN(CC)CCOC(=O)C1(c2ccc([N+](=O)[O-])cc2)CCCC1	FaDu	cell growth or viability	72 h	> 20 µM
Cc1ccc(O)cc1	B16F0	cell growth or viability, MTT	48 h	1900 µM
CC(C)(C=O)Cc1cc(C(C)(C)C)c(O)c(C(C)(C)C)c1	FaDu	cell growth or viability	72 h	> 20 µM
COc1ccc(-c2nc3ccc(C)cc3[nH]2)cc1OC	MCF7	cell growth or viability, MTT	48 h	> 100 µM
CCCn1cnc2cc(/C=C/C(=O)NO)ccc2c1=O	SW-620	cell growth or viability, SRB	48 h	1.34 µM
CCCCCC/N=C1\c2cc(C(N)=O)nc3c(N)c(Cl)c(N)c(c23)N1C	Calu-3	cell growth or viability		0.86 µM
O=C1Nc2ccc(Cl)cc2[C@@](C#CC2CC2)(C(F)(F)F)O1	FaDu	cell growth or viability	72 h	> 20 µM
O=c1[nH]cc(S(=O)(=O)Nc2cccc(-c3nnc(-c4cccc(Cl)c4)o3)c2)c(=O)[nH]1	NCI-H441	cell growth or viability, MTT	24 h	4.29 µM
CC(=O)CC(c1ccccc1)c1c(O)c2ccccc2oc1=O (centres unmarked)	FaDu	cell growth or viability	72 h	> 20 µM
O=C(/C=C/c1cccc(S(=O)(=O)Nc2ccccc2)c1)NO	SW-620	cell growth or viability, SRB	48 h	3.23 µM
